Source: PubChem BioAssay (Broad Institute)
Sampled rows, rich in hits. Any-hit rate of the full collection: about 2.1%.
GSIS activator: GLuc luminescence reporter in INS-1E cells, primary screen for activators of glucose-dependent secretion of insulin; INS-1E GLuc reporter insulin secretion, 2-3 h; activation, % at 16.6 µM; actives 0.61% (n = 370,000);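 active means lowest replicate activation of at least 40%, so every replicate reaches that level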
XiGFP reactiv: activators of X-chromosome reactivation in mouse fibroblasts. XiGFP mouse fibroblasts, % GFP-positive cells imaging, 3 d; cells co-treated with 5-aza-dC sensitizer; scaled so ellipticine positive control = 100%. activation, % at 7.58 µM. actives 0.055% (n = 360,000);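 active means mean normalized replicate activation at least 10% and every replicate at or above 10%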
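Assay system – SV40-immortalized XiGFP fibroblast cells, line 68-5-11 · Buffer or medium – DMEM supplemented with 5-aza-dC as sensitizing agent · Dosing – one concentration, pinned · Benchmarks – positive control ellipticine, 6 µM final · Times – 3 days compound exposure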
AF4-AF9 inh: inhibitors of human MLL-AF4/AF9 interaction | AlphaScreen, biotin-AF4 peptide binding to FLAG-AF9 | inhibition, % at 10 µM | actives 0.47% (n = 350,000);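 active means every replicate reaching a set inhibition limit, whatever the replicate mean, cut at about 25% in these data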
Target sequence (P42568 whole entry, looked up): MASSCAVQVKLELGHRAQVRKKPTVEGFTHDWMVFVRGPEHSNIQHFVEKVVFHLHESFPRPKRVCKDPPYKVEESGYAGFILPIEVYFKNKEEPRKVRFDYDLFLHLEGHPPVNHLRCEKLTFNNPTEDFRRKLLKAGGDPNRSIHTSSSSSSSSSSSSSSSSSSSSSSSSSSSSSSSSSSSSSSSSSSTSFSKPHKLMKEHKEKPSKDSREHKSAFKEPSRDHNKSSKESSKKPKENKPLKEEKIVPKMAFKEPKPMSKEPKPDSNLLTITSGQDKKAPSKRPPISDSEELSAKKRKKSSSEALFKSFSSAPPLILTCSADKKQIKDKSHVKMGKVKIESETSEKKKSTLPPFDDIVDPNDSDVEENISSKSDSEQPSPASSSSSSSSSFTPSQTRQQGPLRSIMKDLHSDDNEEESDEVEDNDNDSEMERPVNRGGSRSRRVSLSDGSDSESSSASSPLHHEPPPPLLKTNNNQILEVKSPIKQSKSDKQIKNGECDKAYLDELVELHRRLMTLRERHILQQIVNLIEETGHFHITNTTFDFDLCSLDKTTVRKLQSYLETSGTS
PGC1a acetyl inh: lowers PGC1a acetylation signal in U2OS cells. AlphaScreen anti-acetyl-lysine; with virally co-expressed GCN5 acetyltransferase. inhibition, % at 15.6 µM. actives 0.17% (n = 350,000);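 active means every replicate shows inhibition of at least 40%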
EWS-Fli inh: blocks EWS/Fli oncoprotein-driven transcription; A673 NR0B1-luciferase reporter, viability-normalised; inhibition, % at 12.6 µM; actives 0.67% (n = 350,000);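 active means mean inhibition of at least 50% after viability correction, with every replicate also passing that limit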;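 further: firefly luciferase signal divided by Alamar Blue viability fluorescence both relative to DMSO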
PAX8 reporter: lowers PAX8-driven luciferase in RMG-I cells | actives 1.2% (n = 360,000) | inhibition, % at 12.6 µM | RMG-I TPO-luciferase reporter, SteadyGlo, 24 h | AID 652154;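 active means mean replicate inhibition at least 60% with every replicate also reaching 60%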;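 further: luciferase light reporting Pax8 driven TPO promoter activity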
Numbers stand for hits; – = inactive; ? = inconclusive; · = not tested or not shown; ! = not active in a repeat.

SMILES	GSIS activator	XiGFP reactiv	AF4-AF9 inh	PGC1a acetyl inh	EWS-Fli inh	PAX8 reporter
O=C(CSc1nnc(NC(=O)c2ccc(S(=O)(=O)N3CCOCC3)cc2)s1)Nc1ccccc1C(F)(F)F	–	–	–	–	–	69
Cc1cc(C)nc(Nc2nc(C(N)Cc3ccc(Cl)cc3)cs2)n1 (centres undefined)	–	–	–	–	–	–
O=C(CSc1nnc(-c2ccncc2)o1)Nc1cc(F)ccc1F	–	–	–	–	–	–
Cc1ccc(-c2ccc([C@H]3[C@@H](CO)N4C(=O)CN(C(=O)c5ccc(F)cc5)C[C@H]34)cc2)cc1	–	–	·	·	·	·
COc1ccc(S(=O)(=O)Nc2ccc3c(c2)CC(=O)N([C@@H](C)CO)C[C@@H](C)[C@@H](CN(C)S(=O)(=O)c2cccs2)O3)cc1	–	–	–	–	–	–
COc1nn(-c2ccccc2)c(=O)c(Cl)c1Cl	–	–	–	·	76.0	117.2
O=C(Nc1ccc(Cl)cc1)N[C@@H]1CC[C@@H](CCNC(=O)c2cc(Cl)cc(Cl)c2)O[C@H]1CO	–	–	–	–	–	–
Oc1ccc(/C=C/c2ccc3ccccc3n2)cc1	–	–	–	·	79	–
Cc1[nH]n(-c2ccccc2)c(=O)c1N=Nc1ccccc1C(=O)O	–	–	–	–	–	–
O=C(/C=C/c1ccccn1)c1cc(Cl)cc(Cl)c1O	–	–	–	–	–	63.3
COc1ccccc1C#Cc1ccc2c(c1)[C@H]1[C@H](CCN1S(=O)(=O)c1ccc(C)cc1)[C@@H](CO)N2	–	–	–	–	·	–
CCCNC(=O)C[C@H]1CC[C@H]2[C@@H](COc3ccc(NC(=O)c4cc(F)cc(F)c4)cc3C(=O)N2C)O1	·	·	·	–	–	–
COCC(=O)N1C[C@@H]2[C@H](c3ccccc31)[C@H](CO)N2C(=O)Nc1ccccc1Cl	–	–	–	–	–	–
COc1cccc(Nc2nnc(SCC(=O)N(CC(C)C)CC(C)C)s2)c1	·	·	·	–	·	·
Cc1cc(C(=O)Nc2ccc3c(c2)C(=O)N(C)[C@@H]2CC[C@H](CC(=O)NCc4ccc(-c5ccccc5)cc4)O[C@@H]2CO3)no1	–	–	–	·	?	80
C[C@H]1CCCCO[C@@H](CN(C)C)[C@@H](C)CN([C@@H](C)CO)C(=O)c2cc(NC(=O)Nc3ccc(C(F)(F)F)cc3)ccc2O1	–	–	–	–	–	88.2
CCOc1ncccc1C(=O)Nc1cccc(S(=O)(=O)NC2=NCCC2)c1	54.6	–	–	·	–	–
COc1cccc(-c2ccc([C@@H]3[C@@H](CO)N(C(=O)C4CC4)C34CN(C(C)=O)C4)cc2)c1	–	–	–	–	–	–
COC(=O)c1sccc1NC(=O)c1cccs1	–	–	–	–	–	–
COc1ccc2c3c([nH]c2c1)[C@H](CO)N(C(C)=O)CC31CN(Cc2cc(-c3ccccc3)on2)C1	–	–	26	–	–	·
Cc1ccc(C(=O)Nc2ccc3c(c2)OCCO3)c(Cl)c1	–	–	–	·	63	–
COc1cccc(CC(=O)Nc2nc3c(s2)C(=O)CC(C)(C)C3)c1	–	–	–	–	–	99
CC(C)CC#Cc1cnc2c(c1)C(=O)N([C@@H](C)CO)C[C@H](C)[C@@H](CN(C)Cc1ccccn1)O2	–	–	–	–	–	·
O=[N+]([O-])c1ccc(N2CCN(Cc3ccccc3)CC2)s1	–	–	–	–	–	–
COc1ccc2c3c([nH]c2c1)[C@H](CO)N(C(=O)Nc1cccc(F)c1)CC31CCN(S(=O)(=O)c2cccc(C)c2)CC1	–	–	–	–	–	106
SMILES	GSIS activator	XiGFP reactiv	AF4-AF9 inh	PGC1a acetyl inh	EWS-Fli inh	PAX8 reporter
COc1ccc2c3c([nH]c2c1)[C@@H](CO)N(C(C)=O)CC31CCN(Cc2cc(-c3ccccc3)on2)CC1	–	–	36	–	–	–
COc1ccccc1C#Cc1ccc2c(c1)O[C@@H](CN(C)Cc1ccccc1)[C@@H](C)CN([C@@H](C)CO)S2(=O)=O	–	–	–	–	–	·
CC(C)c1cn(CC[C@@H]2CC[C@H](NC(=O)C3CCCC3)[C@H](CO)O2)nn1	–	–	–	–	–	–
Cc1ccc(CNC(=O)CCCC(=O)c2ccccc2)cc1	–	–	–	–	–	–
C[C@@H]1CN([C@H](C)CO)C(=O)c2cc(NS(=O)(=O)c3cccs3)ccc2O[C@@H](C)CCCCO[C@@H]1CN(C)Cc1ccc(Cl)c(Cl)c1	–	–	–	–	–	80
C#CCOCCOCCOCCNc1nc(N2CCN(C(=O)[C@H]([C@@H](C)CC)n3cc([C@@H](N)CO)nn3)CC2)nc(N2CCN(C(=O)[C@H](CCCCN)n3cc([C@@H](N)CO)nn3)CC2)n1	·	–	–	–	–	–
COc1ccc(-c2ccc(=O)n(CC(=O)Nc3ccc(C(=O)NC4CC4)cc3)n2)cc1OC	·	·	·	–	·	·
O=C(C[C@H]1C=C[C@@H](NC(=O)CN2CCOCC2)[C@H](CO)O1)NCCc1ccncc1	–	–	–	–	–	·
NCCCC[C@@H]1NC(=O)c2cc([N+](=O)[O-])cc(F)c2NCCCC[C@@H](C(N)=O)NC(=O)[C@H](CCC(N)=O)NC1=O	–	–	27	–	–	–
CCCC(=O)Nc1ccc2c(c1)C(=O)N(C)[C@H]1CC[C@H](CC(=O)NCCOC)O[C@@H]1CO2	–	–	·	–	–	–
Cn1ccnc1SCc1nc2c(cnn2-c2ccccc2)c(=O)[nH]1	–	–	–	·	–	140
C[C@@H]1CN([C@@H](C)CO)C(=O)c2cc(NS(=O)(=O)c3ccc(Cl)cc3)ccc2O[C@@H](C)CCCCO[C@H]1CN(C)Cc1ccc(C(F)(F)F)cc1	–	–	–	–	–	102
COc1ccc(/C=C2\N=C(c3ccccc3)N(c3ccc(C(=O)O)cc3)C2=O)cc1OC	71	–	–	–	–	–
C[C@H](CO)N1C[C@H](C)[C@H](CN(C)Cc2ccc(C(=O)Nc3ccccc3N)cc2)Oc2ccc(NC(=O)Cn3cnnn3)cc2CC1=O	–	–	–	–	–	–
COc1ccc(C[C@H]2CN3C(=NC[C@@H]3Cc3ccccc3)N2CCNC(=O)CCC2CCCCC2)cc1	155	–	–	–	?	–
C[C@@H]1CCCCO[C@@H](CN(C)Cc2ccncc2)[C@H](C)CN([C@H](C)CO)C(=O)c2cc(NC(=O)Nc3ccc(C(F)(F)F)cc3)ccc2O1	–	–	–	–	–	99.1
COc1ccc2c3c(n(C)c2c1)[C@@H](CO)N(C(=O)CN(C)C)CC31CCN(C(=O)CN(C)C)CC1	–	–	–	–	–	·
Cc1ccc(-c2nc(CS(=O)CC(=O)NC(C)CCc3ccccc3)c(C)o2)cc1 (centres undefined)	–	–	–	·	·	–
